Measured values as given in ChEMBL document CHEMBL1157725 (Bioorg Med Chem, 2010).
Calls of active or inactive are those of the source. No cut-off for these calls is given here.

What was measured:
MCF7 [1] = test: Antiproliferative activity against human MCF7 cells after 24 hrs by SRB assay; format: functional, cell-based; details: MCF7, 24 h
In short: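 MCF-7 cells are grown for 24 h with or without drug, then for a further 48 h. Total cell protein is measured by sulforhodamine B staining, and the IC₅₀ is derived from it.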

[2] = Inhibition of tubulin polymerization by turbidimetry
In short: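 Tubulin at 10 µM (1.0 mg/mL). Polymerization followed turbidimetrically at 350 nm in temperature-controlled spectrophotometers.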

[3] = Displacement of [3H]colchicine from tubulin at 50 uM by turbidimetry; details: in the assay text read “by DEAE-cellulose filter method” for “by turbidimetry”
In short: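 Binding of [³H]colchicine to tubulin (1.0 µM, 0.1 mg/mL) is measured by the DEAE-cellulose filter method. The radioligand is at 5.0 µM and test agents at 5 or 50 µM. Each is run in triplicate.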

[4] = Inhibition of tubulin in rat A10 cells assessed as induction of cellular microtubule disassembly after 18 hrs by indirect immunofluorescence technique; format: cell-based; details: A10, 18 h
In short: (§1)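 A-10 cells plated on glass coverslips and treated with compound at varying concentrations for 18 h. After fixation, microtubules immunostained with a β-tubulin antibody (indirect immunofluorescence) and nuclei stained with DAPI. Read by fluorescence microscopy. Percentage of cellular microtubule loss estimated visually across the concentration range.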

A10 = test: Inhibition of tubulin in rat A10 cells assessed as thinning of microtubule network at 20 uM after 18 hrs by fluorescence microscopy; format: cell-based; in short: as §1
CCRF-CEM = test: Growth inhibition of human CCRF-CEM cells after 48 hrs by SRB assay; format: functional
K562 = test: Growth inhibition of human K562 cells after 48 hrs by SRB assay; format: functional; details: K562, 48 h
MOLT-4 = test: Growth inhibition of human MOLT4 cells after 48 hrs by SRB assay; format: functional; details: MOLT-4, 48 h
[5] = Growth inhibition of human […] cells after 48 hrs by SRB assay; format: functional
SR = test: Growth inhibition of human SR cells after 48 hrs by SRB assay; format: functional
In short: (§2)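 NCI human tumor cell line panel. Cells exposed for 48 h to five concentrations in a 10-fold serial dilution. Growth inhibition read as total cell protein by sulforhodamine B staining. GI50 calculated from log dose–response curves.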

A549 = test: Growth inhibition of human A549 cells after 48 hrs by SRB assay; format: functional; details: A549, 48 h
EKVX = test: Growth inhibition of human EKVX cells after 48 hrs by SRB assay; format: functional
HOP-62 = test: Growth inhibition of human HOP62 cells after 48 hrs by SRB assay; format: functional; details: HOP-62, 48 h
HOP-92 = test: Growth inhibition of human HOP92 cells after 48 hrs by SRB assay; format: functional; details: HOP-92, 48 h
NCI-H226 = test: Growth inhibition of human NCI-H226 cells after 48 hrs by SRB assay; format: functional; details: NCI-H226, 48 h
NCI-H23 = test: Growth inhibition of human NCI-H23 cells after 48 hrs by SRB assay; format: functional; details: NCI-H23, 48 h
NCI-H322M = test: Growth inhibition of human NCI-H322M cells after 48 hrs by SRB assay; format: functional
NCI-H460 = test: Growth inhibition of human NCI-H460 cells after 48 hrs by SRB assay; format: functional; details: NCI-H460, 48 h
NCI-H522 = test: Growth inhibition of human NCI-H522 cells after 48 hrs by SRB assay; format: functional; details: NCI-H522, 48 h
COLO 205 = test: Growth inhibition of human COLO205 cells after 48 hrs by SRB assay; format: functional; details: COLO 205, 48 h
HCC 2998 = test: Growth inhibition of human HCC2998 cells after 48 hrs by SRB assay; format: functional; details: HCC 2998, 48 h
HCT-116 = test: Growth inhibition of human HCT116 cells after 48 hrs by SRB assay; format: functional; details: HCT-116, 48 h
HCT-15 = test: Growth inhibition of human HCT15 cells after 48 hrs by SRB assay; format: functional; details: HCT-15, 48 h
KM12 = test: Growth inhibition of human KM12 cells after 48 hrs by SRB assay; format: functional; details: KM12, 48 h
SW-620 = test: Growth inhibition of human SW620 cells after 48 hrs by SRB assay; format: functional; details: SW-620, 48 h; in short: as §2
SF-268 = test: Growth inhibition of human SF268 cells after 48 hrs by SRB assay; format: functional; details: SF-268, 48 h
In short: (§3)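 This is the NCI cell-line panel. Cells are exposed for 48 h to five concentrations in 10-fold serial dilution. Growth is read by the SRB protein assay, and GI₅₀ is calculated from log dose–response curves.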

SF-295 = test: Growth inhibition of human SF295 cells after 48 hrs by SRB assay; format: functional; details: SF-295, 48 h; in short: as §3
SF-539 = test: Growth inhibition of human SF539 cells after 48 hrs by SRB assay; format: functional; details: SF-539, 48 h; in short: as §2
SNB-19 = test: Growth inhibition of human SNB19 cells after 48 hrs by SRB assay; format: functional; details: SNB-19, 48 h; in short: as §2
U-251 = test: Growth inhibition of human U251 cells after 48 hrs by SRB assay; format: functional; details: U-251, 48 h; in short: as §2
LOX IMVI = test: Growth inhibition of human LOXIMVI cells after 48 hrs by SRB assay; format: functional; in short: as §3
Malme-3M = test: Growth inhibition of human MALME-3M cells after 48 hrs by SRB assay; format: functional; in short: as §3
M14 = test: Growth inhibition of human M14 cells after 48 hrs by SRB assay; format: functional; details: M14, 48 h; in short: as §3
SK-MEL-2 = test: Growth inhibition of human SK-MEL-2 cells after 48 hrs by SRB assay; format: functional; details: SK-MEL-2, 48 h; in short: as §2
SK-MEL-5 = test: Growth inhibition of human SK-MEL-5 cells after 48 hrs by SRB assay; format: functional; details: SK-MEL-5, 48 h; in short: as §2
UACC-257 = test: Growth inhibition of human UACC257 cells after 48 hrs by SRB assay; format: functional; details: UACC-257, 48 h; in short: as §2
UACC-62 = test: Growth inhibition of human UACC62 cells after 48 hrs by SRB assay; format: functional; details: UACC-62, 48 h; in short: as §2
IGROV-1 = test: Growth inhibition of human IGROV1 cells after 48 hrs by SRB assay; format: functional; details: IGROV-1, 48 h; in short: as §3
OVCAR-3 = test: Growth inhibition of human OVCAR-3 cells after 48 hrs by SRB assay; format: functional; details: OVCAR-3, 48 h; in short: as §3
OVCAR-4 = test: Growth inhibition of human OVCAR4 cells after 48 hrs by SRB assay; format: functional; details: OVCAR-4, 48 h; in short: as §3
OVCAR-5 = test: Growth inhibition of human OVCAR5 cells after 48 hrs by SRB assay; format: functional; details: OVCAR-5, 48 h; in short: as §3
OVCAR-8 = test: Growth inhibition of human OVCAR8 cells after 48 hrs by SRB assay; format: functional; details: OVCAR-8, 48 h; in short: as §3
SK-OV-3 = test: Growth inhibition of human SKOV3 cells after 48 hrs by SRB assay; format: functional; details: SK-OV-3, 48 h; in short: as §2
786-0 = test: Growth inhibition of human 786-0 cells after 48 hrs by SRB assay; format: functional; details: 786-0, 48 h; in short: as §3
A498 = test: Growth inhibition of human A498 cells after 48 hrs by SRB assay; format: functional; details: A498, 48 h; in short: as §3
ACHN = test: Growth inhibition of human ACHN cells after 48 hrs by SRB assay; format: functional; in short: as §3
CAKI-1 = test: Growth inhibition of human Caki1 cells after 48 hrs by SRB assay; format: functional; details: CAKI-1, 48 h; in short: as §3
RXF 393 = test: Growth inhibition of human RXF393 cells after 48 hrs by SRB assay; format: functional; details: RXF 393, 48 h; in short: as §3
SN12C = test: Growth inhibition of human SN12C cells after 48 hrs by SRB assay; format: functional; in short: as §2
TK-10 = test: Growth inhibition of human TK10 cells after 48 hrs by SRB assay; format: functional; details: TK-10, 48 h; in short: as §2
UO-31 = test: Growth inhibition of human UO31 cells after 48 hrs by SRB assay; format: functional; details: UO-31, 48 h; in short: as §2
PC-3 = test: Growth inhibition of human PC3 cells after 48 hrs by SRB assay; format: functional; details: PC-3, 48 h; in short: as §3
DU-145 = test: Growth inhibition of human DU145 cells after 48 hrs by SRB assay; format: functional; details: DU-145, 48 h; in short: as §3
MCF7 [6] = test: Growth inhibition of human MCF7 cells after 48 hrs by SRB assay; format: functional; details: MCF7, 48 h; in short: as §3
NCI/ADR-RES = test: Growth inhibition of human NCI/ADR-RES cells after 48 hrs by SRB assay; format: functional; in short: as §3
MDA-MB-231 = test: Growth inhibition of human MDA-MB-231 cells after 48 hrs by SRB assay; format: functional; details: MDA-MB-231, 48 h; in short: as §3
[7] = Growth inhibition of human Hs 578T cells after 48 hrs by SRB assay; format: functional; in short: as §3
MDA-MB-435 = test: Growth inhibition of human MDA-MB-435 cells after 48 hrs by SRB assay; format: functional; details: MDA-MB-435, 48 h; in short: as §3
BT-549 = test: Growth inhibition of human BT549 cells after 48 hrs by SRB assay; format: functional; details: BT-549, 48 h; in short: as §3
MCF7 [8] = test: Cell cycle arrest in human MCF7 cells by accumulation at G2/M phase at 0.1 uM after 48 hrs by flow cytometry (Rvb=5.9%); format: functional
MCF7 [9] = test: Cell cycle arrest in human MCF7 cells by accumulation at G2/M phase at 1 uM after 48 hrs by flow cytometry (Rvb=5.9%); format: functional
MCF7 [10] = test: Cell cycle arrest in human MCF7 cells by accumulation at G2/M phase at 5 uM after 48 hrs by flow cytometry (Rvb=5.9%); format: functional
MCF7 [11] = test: Cell cycle arrest in human MCF7 cells by accumulation at G2/M phase at 10 uM after 48 hrs by flow cytometry (Rvb=5.9%); format: functional
HUVEC = test: Antiangiogenic activity in HUVEC cells assessed inhibition of tube formation at 1 uM after 16 hrs by tube formation assay; format: functional, cell-based; details: Homo sapiens
In short: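 HUVEC cells (1 × 10⁵) are seeded onto a Matrigel surface and tube formation is scored after treatment.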

Aorta = test: Antiangiogenic activity in rat aortic rings assessed inhibition of sprouts formation at 5 uM after 6 days by aortic ring assay; format: functional, tissue-based
[12] = Displacement of [3H]colchicine from tubulin at 5 uM by DEAE-cellulose filter method

IC50 (MCF7 [1]): 900 nM
IC50 [2]: 31 µM
inhibition [3]: 56%
EC50 [4]: 16.5 µM
GI50 (CCRF-CEM): 2390 nM
GI50 (K562): 3.46 µM
GI50 (MOLT-4): 3.6 µM
GI50 (A549): 450 nM
GI50 (NCI-H226): 4.14 µM
GI50 (NCI-H23): 140 nM
GI50 (NCI-H322M): 8.44 µM
GI50 (NCI-H460): 28 nM
GI50 (NCI-H522): 200 nM
GI50 (COLO 205): 2200 nM
GI50 (HCC 2998): 410 nM
GI50 (HCT-116): 370 nM
GI50 (HCT-15): < 10 nM
GI50 (SW-620): 37 nM
GI50 (U-251): 25 nM
GI50 (SK-MEL-2): 3.33 µM
GI50 (SK-MEL-5): 310 nM
GI50 (OVCAR-3): 2080 nM
GI50 (OVCAR-4): 2060 nM
GI50 (OVCAR-5): 1810 nM
GI50 (OVCAR-8): 300 nM
GI50 (SK-OV-3): < 10 nM
GI50 (786-0): 390 nM
GI50 (ACHN): 520 nM
GI50 (PC-3): 250 nM
GI50 (DU-145): 50 nM
GI50 (MCF7 [6]): 34 nM
GI50 (MDA-MB-231): 110 nM
GI50 (MDA-MB-435): 1950 nM
GI50 (BT-549): 21 nM
inhibition [12]: 4.4%
SMILES: COc1ccc(/C=C/C(=O)c2cc(OC)c(OC)c(OC)c2)cc1B(O)O
Activity (A10): Active
GI50 [5]: 1120 nM
GI50 (SR): 2180 nM
GI50 (EKVX): 1310 nM
GI50 (HOP-62): 98 nM
GI50 (HOP-92): 380 nM
GI50 (KM12): 15.4 µM
GI50 (SF-268): 800 nM
GI50 (SF-295): 2730 nM
GI50 (SF-539): 35 nM
GI50 (SNB-19): < 10 nM
GI50 (LOX IMVI): 60 nM
GI50 (Malme-3M): 5.49 µM
GI50 (M14): 1190 nM
GI50 (UACC-257): 4.41 µM
GI50 (UACC-62): 34 nM
GI50 (IGROV-1): 88 nM
GI50 (A498): 4.76 µM
GI50 (CAKI-1): 6.39 µM
GI50 (RXF 393): 390 nM
GI50 (SN12C): 460 nM
GI50 (TK-10): 20.9 µM
GI50 (UO-31): 320 nM
GI50 (NCI/ADR-RES): 50 nM
GI50 [7]: 46 nM
Activity (MCF7 [8]): 6.4%
Activity (MCF7 [9]): 7.1%
Activity (MCF7 [10]): 7.4%
Activity (MCF7 [11]): 14%
inhibition (HUVEC): Active
inhibition (Aorta): Active
